High-throughput results: PubChem BioAssay, several laboratories
TAG inh: inhibitors of triacylglycerol accumulation | H9c2 cells, Nile Red lipid (TAG) fluorescence; cells loaded with 200 µM oleic acid | inhibition, % at 12.5 µM | 0.66% of 230,000 active | AID 651582;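 active = pattern-corrected inhibition of lipid staining of at least 50% with the nuclear-stain viability signal not falling by more than 50%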;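 note: 0% = DMSO wells and 100% = triacsin C control wells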
PKD1 inh: blocks activity of human protein kinase D1; Q15139; PKD1 kinase fluorescence polarization assay; inhibition, % (no concentration beside the values); 0.056% of 200,000 active; AID 797; in the data active = inhibition above about 50%
Rad51 HR inh: blocks human Rad51 in homologous recombination | hRad51 DNA strand exchange, fluorescence dequenching | inhibition, % at 10 µM | 0.085% of 200,000 active | AID 1385;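 active = inhibition above 40% at the single screening dose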;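 note: 0% = DMSO control wells and 100% = blanks with heterologous ssDNA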
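System: hRad51 filaments on single-stranded DNA; reagent: Fluorescein- and BHQ1-tagged 47-mer duplex; compound dosing: one concentration, 10 µM final; timing: filaments 15 min 37 °C, then compound 30 min; measured by: fluorescein emission 520 nm, excitation 485 nm; benchmarks: per-plate controls and blanks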
Hck-Nef inh: inhibitors of human Hck kinase activated by Nef | Recombinant Hck-YEEI plus Nef, Z-Lyte FRET kinase assay | inhibition, % at 20 µM | 0.68% of 220,000 active | AID 463187;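 active = Hck-Nef kinase inhibition above about 50%, limit read from the data; inactive = inhibition below that limit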;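 note: 0% = DMSO with Hck plus Nef and 100% = Hck alone without Nef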
PERK inhibitor: blocks human PERK kinase | CHO PERK-DD fusion, SEAP luminescence translation reporter | inhibition, % at 5.6 µM | 0.17% of 220,000 active;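 active = inhibition above the mean inhibition of all tested compounds plus 3 SD, set separately per screening campaign, cut at about 2.9% in these data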;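 note: PERK kinase domain activated by AP20187 dimerizer at 100 nM; 0% = DMSO with dimerizer and 100% = rapamycin at 8.4 µM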
Mdm2 ligase inh: Mdm2 E3 ligase (human) inhibition | Q00987 | cell-based MDM2 ubiquitination luciferase reporter, 2 h; 0 = plate control, 100 = twice control, blank-subtracted | signal enhancement, % at 5 µM | 0.11% of 210,000 active;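 active = signal enhancement of 30% or more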;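 note: luminescence tracks abundance of the self-degrading MDM2-luciferase fusion protein; higher signal means inhibition of MDM2 E3 ligase activity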
Target sequence (Q00987 whole entry, looked up, the tested form may be a part): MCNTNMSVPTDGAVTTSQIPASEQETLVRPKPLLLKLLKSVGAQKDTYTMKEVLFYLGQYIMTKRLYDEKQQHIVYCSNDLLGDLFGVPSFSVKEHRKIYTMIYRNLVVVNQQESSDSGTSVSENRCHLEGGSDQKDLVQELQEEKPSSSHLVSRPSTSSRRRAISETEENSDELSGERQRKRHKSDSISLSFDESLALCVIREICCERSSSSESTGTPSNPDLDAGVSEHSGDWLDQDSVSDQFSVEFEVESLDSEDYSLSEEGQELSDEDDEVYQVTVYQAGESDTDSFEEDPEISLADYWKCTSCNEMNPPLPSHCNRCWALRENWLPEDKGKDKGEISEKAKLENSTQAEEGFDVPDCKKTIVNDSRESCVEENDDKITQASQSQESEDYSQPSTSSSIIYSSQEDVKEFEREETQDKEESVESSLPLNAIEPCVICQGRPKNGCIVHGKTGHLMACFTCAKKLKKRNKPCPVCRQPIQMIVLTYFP
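Assay system: stable mammalian line carrying autodegrading MDM2–luciferase fusion reporter; Input: 2000 cells in each well; Compound dosing: single-point 5 µM; Schedule: 2 h compound exposure at 37 °C; Signal: SteadyLite luciferase luminescence after 15 min room-temperature reagent incubation; Evaluation: % luminescence enhancement versus blank-corrected plate control mean; Benchmarks: plate controls and plate blanks.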
* = called active by the depositor; nt = not tested or not shown. Rows were chosen to be rich in hits. Some 1.3% of all compounds tested hit in one or more screens of this group.

SMILES	TAG inh	PKD1 inh	Rad51 HR inh	Hck-Nef inh	PERK inhibitor	Mdm2 ligase inh
N=c1c(C(=O)NCc2ccco2)cc2c(=O)n3ccccc3nc2n1CCc1ccccc1	37	-7	-14	1	0	nt
CCOC(=O)c1c(NC(=S)Nc2ccccc2)sc2c1CCN(CC)C2	nt	-13	-47	4	-1	51*
CCN1C(=O)/C(=C2/Sc3ccccc3N2CC)S/C1=N\c1ncn[nH]1	5	6	-92	53*	0	-3
Cc1ccccc1NC(=O)c1nc(S(C)(=O)=O)ncc1Cl	68*	nt	nt	nt	nt	nt
CCC(C)Sc1ccc([C@H]2N[C@@](C)(C(=O)OC)[C@H]3C(=O)N(CC)C(=O)[C@@H]23)cc1 (stereo partly specified)	6	nt	nt	nt	nt	nt
COc1cccc2c1C(=O)c1c(O)c3c(c(O)c1C2=O)C[C@@](O)(C(=O)CO)C[C@@H]3O[C@H]1C[C@H](N)[C@@H](O)[C@H](C)O1	43	nt	74*	nt	nt	nt
CC(C)(C)c1ccc(C(=O)NCCC(=O)Nc2cc(Cl)ccc2N2CCOCC2)cc1	57*	nt	nt	nt	nt	nt
CS(=O)(=O)N1CCN(c2ccc([N+](=O)[O-])c(NCc3ccc(Cl)cc3)c2)CC1	nt	0	nt	98*	0	-7
COc1ccc(CCNc2ncnc3cc(OC)c(OC)cc23)cc1OC	-18	6	-3	31	0	-25
Cc1ccc(-c2cc(C(=O)Nc3cc(C)on3)c3ccccc3n2)cc1	11	7	nt	0	0	-3
O=C(CSc1nnc(-c2cccnc2)n1C1CCCCC1)NC1CCCCC1	nt	-1	-6	7	0	36*
O=C1ON(Cc2ccccc2)C(c2ccccc2)N1c1ccccc1 (stereo unspecified)	-1	nt	nt	nt	nt	nt
O=C(Nc1cc(S(=O)(=O)N2CCOCC2)ccc1N1CCCCC1)c1ccccc1	6	nt	nt	nt	nt	nt
COc1cc(CNC2CCCCCCC2)cc(Br)c1OCC#N	nt	-10	4	3	-1	-23
Cc1nn2c3ccccc3nc2n(Cc2ccccc2)c1=O	nt	-12	nt	-3	3.1*	nt
C=CCN(c1ccccc1)S(=O)(=O)c1cccc(C(=O)O)c1	-1	-1	5	1	3.4*	-3
N#Cc1c2c(c(NCCCN3CCOCC3)n3c1nc1ccccc13)CCC2	18	-4	-3	61*	-2	-14
CC12CCC(=O)C=C1CCC1C2C(=O)CC2(C)C1CCC2(O)C(=O)CO (stereo unspecified)	7	nt	nt	nt	nt	nt
Cc1cc(C)n(CC(=O)NNC(=O)c2ccc(S(C)(=O)=O)cc2)n1	13	nt	nt	nt	nt	nt
C=CCN=C1S/C(=C\c2ccc(N(C)C)cc2)C(=O)N1CC=C	-1	nt	-21	-13	-1	-9
Cn1nc(OCC(=O)O)cc1C(F)(F)F	6	nt	0	6	3.0*	-16
CCC(C)(C)c1ccc(Oc2cccc(C(=O)O)c2)cc1	nt	nt	-2	1	2	-11
CC1(C)CCC23CC[C@]4(C)C(OC2=O)(C3C1)[C@H]1O[C@H]1C1[C@@]2(C)CC[C@@H](O)C(C)(C)C2CC[C@]14C (stereo partly specified)	nt	nt	5	nt	nt	nt
CC(OC(=O)CNC(=O)COc1ccccc1)C(=O)N(C)Cc1ccccc1 (stereo unspecified)	-6	nt	nt	nt	nt	nt
Cc1c(C)n(CC(O)CN2CCCCC2)c2ccccc12 (stereo unspecified)	6	-4	7	1	0	-17
SMILES	TAG inh	PKD1 inh	Rad51 HR inh	Hck-Nef inh	PERK inhibitor	Mdm2 ligase inh
CC(C)(C)N(Cc1ccc2c(c1)OCO2)C(=O)/C=C\S(=O)c1ccccc1 (stereo unspecified)	83*	nt	nt	nt	nt	nt
O=C1C(NS(=O)(=O)c2cccs2)=C(N2CCN(c3cccc(Cl)c3)CC2)C(=O)c2ccccc21	50*	-9	-3	-2	-1	-9
Cc1cccc(/C=C(\C(=O)O)c2ccc(S(=O)(=O)N3CCCC3)s2)c1	-4	nt	nt	nt	nt	nt
N=c1oc2cc(O)ccc2cc1C(=O)Nc1nc2ccccc2s1	nt	3	-74	81*	1	-7
COc1ccccc1N1CCN(C(=O)C2c3ccccc3Oc3ccccc32)CC1	57*	-2	4	0	-1	-9
O=C(CN1CCCCC1)NC(=O)NCc1ccccc1	nt	-1	-1	3	0	38*
FC(F)Oc1ccc(NC(=S)N2CCc3ccccc32)cc1	-1	3	-19	26	2	-31
COc1cc(/C=N\Nc2nc(-c3ccc(C)cc3)c(NC(C)=O)s2)ccc1O	28	nt	nt	105*	1	3
Cc1cc(NCCCn2ccnc2)n2c(nc3ccccc32)c1C#N	15	-9	8	64*	0	-5
CC(=O)Nc1cccc(NC(=O)Nc2ccc(C(C)=O)cc2)c1	11	1	-2	4	0	-6
O=C(O)C1CCCCC1C(=O)Nc1nc(-c2ccc(Cl)s2)cs1 (stereo unspecified)	4	-1	-4	70*	1	14
CCOc1ccc(NC(=O)CCC(=O)NNC(=O)Nc2ccc(Cl)cc2)cc1	nt	1	8	19	0	-13
Cc1cc(C(=O)Nc2cccc3c2O[C@@H](CN(C)S(C)(=O)=O)[C@H](C)CN([C@@H](C)CO)C3=O)n(C)n1	-17	nt	nt	nt	nt	nt
O=C(NCCOc1nc(N2CCCCC2)nc(N2CCOCC2)n1)Nc1ccccc1	nt	-8	-8	2	-1	-9
COc1ccc(CN(C)C(=O)c2cccc(NC(=O)CC3SC(N4CCCCC4)=NC3=O)c2)c(OC)c1 (stereo unspecified)	-14	nt	nt	nt	nt	nt
NC(COCc1ccccc1)c1csc(Nc2nncc3ccccc23)n1 (stereo unspecified)	-6	nt	nt	nt	nt	nt
CCCc1cc(=O)oc2c(CN3CCOCC3)c(O)ccc12	-9	-7	0	65*	1	8
CCC(=O)Nc1nc(=S)ss1	-9	3	62*	1	1	5
O=c1c(Br)c(N2CCCC2)cnn1-c1ccccc1	nt	1	3	2	0	-22
Cc1c(C#N)c(N)nc(Cl)c1C#N	-3	115*	4	24	0	-28
Cc1[nH]c2ccc(Cl)cc2c(=O)c1CN1CCCC1	19	2	-2	18	1	35*
O=c1[nH]nc(-c2ccccc2)c2ccccc12	-6	nt	nt	5	1	2
Cc1ccc(N(C(=O)CS(=O)CC(=O)Nc2ccc(F)cc2)C(C(=O)NC2CCCCC2)c2ccco2)cc1 (stereo unspecified)	nt	-1	3	1	0	-9
O=C(Nc1ncccn1)c1ccc([N+](=O)[O-])o1	96	-4	nt	16	1	-17
COC(OC)c1ccnc(-c2ccc(OC(C)=O)cc2)n1	19	3	2	22	2	-12
CCOC(=O)C1=C(COC(=O)c2ccco2)NC(=O)NC1CC (stereo unspecified)	12	nt	nt	nt	nt	nt
COc1ccccc1-c1cc(C(F)(F)F)nc(S(=O)(=O)CCCC(=O)N2CCCCC2C)n1 (stereo unspecified)	67*	-1	8	2	1	-4
CCOC(=O)c1c(C)noc1-c1ccc(Br)o1	-4	nt	-3	3	4.6*	-3
